Values belong to the compound of their own block, whether it stands above or below them. Activity calls are given as the source filed them.
How the values were obtained:
[1] = Cytotoxicity against human leukemia stem/progenitor cells assessed as viable CD34+ cells at 10 uM after 18 hrs by annexin-V labeling-based flow cytometry; assay type: functional, CD34+ cell
HL-60 = experiment: Cytotoxicity against human HL60 cells after 18 hrs by annexin-V labeling-based flow cytometry; assay type: functional, cell-based; conditions: HL-60, 18 h
[2] = Cytotoxicity against human leukemia stem/progenitor cells assessed as cell viability at 5 uM after 18 hrs by annexin-V labeling-based flow cytometry; assay type: functional; conditions: in the assay text read “leukemia cells” for “leukemia stem/progenitor cells”, read-out: Activity
How it was run: (§1)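 Primary leukemia cells from AML patient blood were treated for 18 h in serum-free IMDM, then stained with CD34-APC and CD38-PECy7 for 30 min. After washing in cold PBS, cells were labelled with Annexin-V–FITC/PI for 15 min at room temperature and read by flow cytometry. Viability of total and CD34⁺ cells was normalized to untreated controls (mean, SD).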

[3] = Cytotoxicity against human leukemia cells assessed as cell viability at 10 uM after 18 hrs by annexin-V labeling-based flow cytometry
[4] = Cytotoxicity against human leukemia stem/progenitor cells assessed as viable CD34+ cells at 5 uM after 18 hrs by annexin-V labeling-based flow cytometry; assay type: functional, CD34+ cell; how it was run: as §1
[5] = Cytotoxicity against human HL60/A cells after 18 hrs by annexin-V labeling-based flow cytometry; assay type: functional, cell-based
[6] = Induction of apoptosis in CD34+ leukemia stem/progenitor cells assessed as necrotic cells at 10 uM using annexin V/propidium iodide by flow cytometry; assay type: functional, Homo sapiens
How it was run: (§2)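 Primary AML patient cells were exposed to 10 μM compound for 18 h in IMDM, then stained with CD34-APC/CD38-PECy7. Annexin-V–FITC/PI was added and incubated for 15 min at room temperature before flow cytometry. Quadrants were defined as Q1 necrotic, Q2 late apoptotic, Q3 early apoptotic and Q4 viable.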

[7] = Induction of apoptosis in CD34+ leukemia stem/progenitor cells assessed as early apoptotic cells at 10 uM using annexin V/propidium iodide by flow cytometry; assay type: functional, Homo sapiens; how it was run: as §2
[8] = Induction of apoptosis in CD34+ leukemia stem/progenitor cells assessed as viable cells at 10 uM using annexin V/propidium iodide by flow cytometry; assay type: functional; conditions: Homo sapiens; read-out: Activity; how it was run: as §2
Homo sapiens = experiment: Antitumor activity against human leukemia stem/progenitor cells xenografted in NOD/SCID mouse assessed as reduction of CD45+CD33+ cells in spleen compound pretreated for 18 hrs before grafting process measured after 8 weeks; assay type: functional, tissue-based
How it was run: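 Fresh primary AML patient cells were exposed for 18 h to saline or compound. Equal numbers of surviving cells were then injected iv into NOD/SCID mice. After 8 weeks the mice were sacrificed, and the spleen CD33⁺CD45⁺ human cells were quantified by flow cytometry, with each animal analysed individually.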

[9] = Reduction in colony forming units of leukemia stem/progenitor cells at 5 uM after 15 to 20 days; assay type: functional, Homo sapiens
How it was run: (§3)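 Mononuclear cells from AML patient […] were exposed to drug for 18 h in serum-free IMDM, then plated in triplicate in M3434 methylcellulose. Total colonies (CFC-Mix, CFC-GM, CFC-G, CFC-M, BFU-E) were scored by morphology after 15−20 days.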

[10] = Cytotoxicity against human CD34+ hematopioetic stem cells at 5 uM by immunostaining method; assay type: cell-based
How it was run: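 Mononuclear cells were Ficoll-isolated from umbilical cord blood of a normal donor, cryopreserved, then rested in serum-free IMDM for 1 h. Cells were treated for 18 h in IMDM, stained with CD34-APC for 30 min, and labelled with Annexin-V–FITC/PI for 15 min at room temperature. Read by flow cytometry, normalized to vehicle, done in triplicate.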

[11] = Reduction in colony forming units of leukemia stem/progenitor cells at 10 uM after 15 to 20 days; assay type: functional, Homo sapiens; how it was run: as §3
[12] = Cytotoxicity against human leukemia stem/progenitor cells assessed as viable CD34+ cells at 10 uM after 18 hrs by annexin-V labeling-based flow cytometry relative to control; assay type: functional, CD34+ cell
[13] = Induction of apoptosis in CD34+ leukemia stem/progenitor cells assessed as late apoptotic cells at 10 uM using annexin V/propidium iodide by flow cytometry; assay type: functional, Homo sapiens; how it was run: as §2
[14] = Cytotoxicity against human leukemia stem/progenitor cells assessed as viable CD34+CD38- cells at 10 uM after 18 hrs by annexin-V labeling-based flow cytometry relative to control; assay type: functional
[15] = Total clearance in mouse at 150 mg/kg, po; assay type: ADME, organism-based; parameters: dose 150 mg/kg, route oral; conditions: in vivo
How it was run: (§4)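 Male Kunming mice (20 2 g), fasted 12 h before dosing with water available, given DMAMCL as an aqueous solution po (n = 5). Blood was drawn from the orbital veins at set times. Plasma DMAMCL and MCL were followed, and parameters came from noncompartmental analysis.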

[16] = Volume of distribution in mouse at 100 mg/kg, iv; assay type: ADME, organism-based; parameters: dose 100 mg/kg, route intravenous; conditions: in vivo
How it was run: (§5)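 Male Kunming mice (20 2 g) were fasted 12 h with water available. An aqueous solution was dosed po (150 mg/kg) or iv (100 mg/kg), n = 5 per route. Blood was drawn from the orbital veins at set times to measure DMAMCL and released MCL. Parameters come from a noncompartmental model and are given as mean with SD.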

[17] = Total clearance in mouse at 100 mg/kg, iv; assay type: ADME, organism-based; parameters: dose 100 mg/kg, route intravenous; conditions: in vivo
How it was run: (§6)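 Male Kunming mice (20 2 g), fasted 12 h before dosing with water available, given DMAMCL as an aqueous solution iv (n = 5). Blood was drawn from the orbital veins at set times. DMAMCL and MCL in plasma were measured, and parameters were derived by a noncompartmental model.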

[18] = AUC (0 to t) in mouse at 100 mg/kg, iv; assay type: ADME, organism-based; parameters: dose 100 mg/kg, route intravenous; conditions: plasma; how it was run: as §6
[19] = Half life in mouse at 150 mg/kg, po; assay type: ADME, organism-based; parameters: dose 150 mg/kg, route oral; conditions: in vivo; how it was run: as §4
Mus musculus = experiment: Volume of distribution in mouse at 150 mg/kg, po; assay type: ADME, organism-based; parameters: dose 150 mg/kg, route oral; conditions: in vivo; how it was run: as §5
[20] = AUC (0 to t) in mouse at 150 mg/kg, po; assay type: ADME, organism-based; parameters: dose 150 mg/kg, route oral; conditions: plasma; how it was run: as §4
[21] = AUC (0 to infinity) in mouse at 150 mg/kg, po; assay type: ADME, organism-based; parameters: dose 150 mg/kg, route oral, time infinity; conditions: plasma; how it was run: as §4
[22] = Tmax in mouse at 150 mg/kg, po; assay type: ADME, organism-based; parameters: dose 150 mg/kg, route oral; conditions: in vivo; how it was run: as §4
[23] = Cmax in mouse at 100 mg/kg, iv; assay type: ADME, organism-based; parameters: dose 100 mg/kg, route intravenous; conditions: in vivo; how it was run: as §6
[24] = Mean retention time (0 to t) in mouse at 150 mg/kg, po; assay type: ADME, organism-based; parameters: dose 150 mg/kg, route oral; conditions: in vivo; how it was run: as §4
[25] = Half life in mouse at 100 mg/kg, iv; assay type: ADME, organism-based; parameters: dose 100 mg/kg, route intravenous; conditions: in vivo; how it was run: as §6
[26] = AUC (0 to infinity) in mouse at 100 mg/kg, iv; assay type: ADME, organism-based; parameters: time infinity, dose 100 mg/kg, route intravenous; conditions: plasma; how it was run: as §6
[27] = Mean retention time (0 to infinity) in mouse at 150 mg/kg, po; assay type: ADME, organism-based; parameters: dose 150 mg/kg, route oral; conditions: in vivo; how it was run: as §4
[28] = Cmax in mouse at 150 mg/kg, po; assay type: ADME, organism-based; parameters: dose 150 mg/kg, route oral; conditions: in vivo; how it was run: as §4
[29] = Mean retention time (0 to infinity) in mouse at 100 mg/kg, iv; assay type: ADME, organism-based; parameters: dose 100 mg/kg, route intravenous; conditions: in vivo; how it was run: as §6
[30] = Mean retention time (0 to t) in mouse at 100 mg/kg, iv; assay type: ADME, organism-based; parameters: dose 100 mg/kg, route intravenous; conditions: in vivo; how it was run: as §6

Compound: C=C1C(=O)O[C@@H]2[C@@H]3[C@@H](CC[C@@]3(C)O)C(=C)CC[C@@H]12
- Activity [1]: 22.6%
- IC50 (HL-60): 9.4 µM
- viability at 5 µM [2]: 61.6%
- viability at 10 µM [3]: 30.6%
- Activity [4]: 53.7%
- IC50 [5]: 9.9 µM

Compound: C=C1C(=O)O[C@@H]2[C@@H]3[C@@H](CC[C@@]3(C)O)[C@](C)(O)CC[C@@H]12
- Activity [1]: 84.8%
- IC50 (HL-60): 21.9 µM
- viability at 5 µM [2]: 88.5%
- viability at 10 µM [3]: 89.9%
- Activity [4]: 84.9%
- IC50 [5]: 17.9 µM

Compound: C=C1C(=O)O[C@@H]2C3O[C@]3(C)CC/C=C(\C)CC[C@@H]12 (some centres not stated)
- Activity [6]: 0.046%
- Activity [7]: 60.3%
- Activity [1]: 4.7%
- viability at 10 µM [8]: 1.73%
- Activity (Homo sapiens): Active
- CFU [9]: 2
- IC50 (HL-60): 3.7 µM
- Activity [10]: Non-toxic
- viability at 5 µM [2]: 18%
- CFU [11]: 0
- fold change (FC) [12]: 3.8
- viability at 10 µM [3]: 8.3%
- Activity [13]: 27.8%
- Activity [4]: 13.2%
- fold change (FC) [14]: 2.6
- IC50 [5]: 4.1 µM

Compound: C=C1CC[C@@H]2[C@](C)(CO)[C@H](O)CC[C@@]2(C)[C@@H]1C/C=C1/C(=O)OC[C@H]1O [ANDROGRAPHOLIDE]
- IC50 (HL-60): 27 µM
- IC50 [5]: 23.3 µM

Compound: C=C1C(=O)O[C@@H]2[C@H]3C(C)=CC[C@@]34O[C@@]4(C)CC[C@@H]12 [ARGLABIN]
- Activity [1]: 10.7%
- fold change (FC) [12]: 1.8
- viability at 10 µM [3]: 20%
- fold change (FC) [14]: 1.9

Compound: C[C@@H]1CC[C@H]2[C@@H](C)C(=O)O[C@@H]3O[C@@]4(C)CC[C@@H]1[C@]32OO4 [ARTEMISININ]
- IC50 (HL-60): > 50 µM
- IC50 [5]: > 50 µM

Compound: C=C1C(=O)O[C@@H]2/C=C(\C)CC/C=C(\C)CC[C@@H]12 [COSTUNOLIDE]
- Activity [1]: 7.5%
- IC50 (HL-60): 7.7 µM
- viability at 5 µM [2]: 25.8%
- viability at 10 µM [3]: 13.4%
- Activity [4]: 18.8%
- IC50 [5]: 5.8 µM

Compound: C=C1CC[C@H]2C(=C)CC[C@H]3C(=C)C(=O)O[C@@H]3[C@@H]12 [DEHYDROCOSTUSLACTONE]
- Activity [1]: 3.8%
- IC50 (HL-60): 5.3 µM
- viability at 5 µM [2]: 6.1%
- viability at 10 µM [3]: 6.4%
- Activity [4]: 2.9%
- IC50 [5]: 3.7 µM

Compound: C=C1CC(=O)OC1=O [ITACONIC ANHYDRIDE]
- IC50 (HL-60): > 50 µM
- IC50 [5]: > 50 µM

- CL/F [15]: 376 mL/min/kg
- Vd [16]: 533 L/kg
- clearance [17]: 288 mL/min/kg
- AUC(0-t) [18]: 5490 ng·h/mL
- half-life [19]: 7.92 h
- Vd (Mus musculus): 265.27 L/kg
- AUC(0-t) [20]: 6630 ng·h/mL
- AUC(0-inf) [21]: 6720 ng·h/mL
- Tmax [22]: 0.36 h
- Cmax [23]: 10700 ng/mL
- MRT last [24]: 7.59 h
- half-life [25]: 12.7 h
- AUC(0-inf) [26]: 5850 ng·h/mL
- MRT inf [27]: 8.28 h
- Cmax [28]: 2610 ng/mL
- MRT inf [29]: 6.34 h
- MRT last [30]: 1.49 h
Compound: C=C1C(=O)O[C@H]2[C@H]1CCC(C)=C1CC[C@@](C)(O)[C@@H]12 [MICHELIOLIDE]
- Activity [6]: 0.127%
- Activity [7]: 24.2%
- Activity [1]: 2.3%
- viability at 10 µM [8]: 1.42%
- Activity (Homo sapiens): Active
- CFU [9]: 4.5
- IC50 (HL-60): 5.5 µM
- Activity [10]: Non-toxic
- viability at 5 µM [2]: 11.7%
- CFU [11]: 0
- fold change (FC) [12]: 3.2
- viability at 10 µM [3]: 8.4%
- Activity [13]: 69.4%
- Activity [4]: 4.2%
- fold change (FC) [14]: 5.3
- IC50 [5]: 6.2 µM

Compound: CCCCC/C=C/C=C/C(=O)N1CCCC1 [SARMENTINE]
- IC50 (HL-60): > 50 µM
- IC50 [5]: > 50 µM

Compound: C=C1CCOC1=O [TULIPALINE A]
- IC50 (HL-60): 35 µM
- IC50 [5]: 28.8 µM
